Square brackets hold non-standard residues; d marks the D form. Peptide text beside a SMILES is read from it. * marks the point of attachment. pY = N[C@@H](Cc1ccc(OP(=O)(O)O)cc1)C(=O)O; Propionyl = CCC(=O)*; NHBu = CCCCN*
Columns and labels:
[1] = target: Proto-oncogene tyrosine-protein kinase Src (Homo sapiens, UniProt P12931); assay: Inhibitory activity against binding of Src protein tyrosine kinase SH2 domain to biotinylated EPQY*EEIPI Peptide by ELISA.
Method in brief: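 It competes with test compounds against biotinylated EPQY*EEIPI (6.0 nM) on streptavidin-coated plates for 1 h at rt. Detection is anti-GST, then AP-conjugated secondary with pNPP at 405 nm. IC50 comes from nonlinear regression, adjusted to the on-plate control peptide.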

[2] = target: Growth factor receptor-bound protein 2 (Homo sapiens, UniProt P62993); assay: Inhibitory activity against binding of Growth factor receptor bound protein 2 to biotinylated KPFY*VNVEF Peptide by ELISA.
Method in brief: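 It is competed with test compounds against biotinylated KPFY*VNVEF (4.0 nM) captured on streptavidin plates for 1 h at rt. Bound GST is detected by rabbit anti-GST, then AP anti-rabbit with pNPP, read at 405 nm. IC50 comes from nonlinear regression, normalized to the on-plate control peptide.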

Sequence of Proto-oncogene tyrosine-protein kinase Src (P12931 2-536 limits assumed): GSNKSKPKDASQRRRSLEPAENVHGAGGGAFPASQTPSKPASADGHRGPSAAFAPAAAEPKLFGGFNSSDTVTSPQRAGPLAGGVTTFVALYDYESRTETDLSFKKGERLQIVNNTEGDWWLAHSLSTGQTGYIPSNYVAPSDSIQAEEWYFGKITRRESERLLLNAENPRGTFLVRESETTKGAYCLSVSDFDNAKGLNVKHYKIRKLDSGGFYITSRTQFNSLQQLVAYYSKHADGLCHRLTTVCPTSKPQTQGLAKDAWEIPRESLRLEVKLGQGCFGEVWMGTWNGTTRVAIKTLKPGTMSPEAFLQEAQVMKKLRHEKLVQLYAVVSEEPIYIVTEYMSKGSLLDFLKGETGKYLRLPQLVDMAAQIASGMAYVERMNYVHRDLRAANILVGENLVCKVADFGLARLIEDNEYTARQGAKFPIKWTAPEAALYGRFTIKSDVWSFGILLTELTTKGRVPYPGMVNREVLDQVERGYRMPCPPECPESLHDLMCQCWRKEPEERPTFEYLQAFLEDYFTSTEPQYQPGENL

| Compound | IC50 [1] [nM] | IC50 [2] [nM] |
| --- | --- | --- |
| CC(=O)N[C@H]1CCCCNC(=O)[C@H]2CCCN2C(=O)[C@H](C(C)C)NC(=O)[C@@H](CC(N)=O)NC(=O)[C@H](C(C)C)NC(=O)[C@@H](Cc2ccc(OP(=O)(O)O)cc2)NC1=O | > 150000 | 70 |
| CC(C)[C@H](NC(=O)[C@H](CC(N)=O)NC(=O)[C@@H](NC(=O)[C@H](Cc1ccc(OP(=O)(O)O)cc1)NC(=O)[C@H](Cc1ccccc1)NC(=O)[C@@H]1CCCN1C(=O)[C@@H](N)CCCCN)C(C)C)C(=O)N[C@@H](CCC(=O)O)C(=O)N[C@@H](Cc1ccccc1)C(=O)O (H-KPF[pY]VNVEF-OH) |  | 700 |
| CC(C)[C@H]1NC(=O)[C@H](Cc2ccc(OP(=O)(O)O)cc2)NC(=O)OCCCCCNC(=O)[C@@H]2CCCN2C(=O)[C@@H](C(C)C)NC(=O)[C@H](CC(N)=O)NC1=O |  | 710 |
| CC(=O)N[C@H]1CCCCNC(=O)[C@H]2CCCN2C(=O)[C@H](C(C)C)NC(=O)[C@@H](CC(N)=O)NC(=O)[C@H](CC2CCCCC2)NC(=O)[C@@H](Cc2ccc(OP(=O)(O)O)cc2)NC1=O | > 150000 | 1610 |
| CC(C)[C@H]1NC(=O)[C@H](Cc2ccc(OP(=O)(O)O)cc2)NC(=O)CCCCCCNC(=O)[C@@H]2CCCN2C(=O)[C@@H](C(C)C)NC(=O)[C@H](CC(N)=O)NC1=O |  | 600 |
| CC(=O)N[C@H]1CCCCNC(=O)[C@H]2CCCN2C(=O)[C@H](CC2CCCCC2)NC(=O)[C@@H](CC(N)=O)NC(=O)[C@H](C(C)C)NC(=O)[C@@H](Cc2ccc(OP(=O)(O)O)cc2)NC1=O | > 150000 | 110 |
| CC(C)[C@@H]1NC(=O)[C@H](Cc2ccc(OP(=O)(O)O)cc2)NC(=O)OCCCCCNC(=O)[C@@H]2CCCN2C(=O)[C@H](C(C)C)NC(=O)[C@H](CC(N)=O)NC1=O | > 100000 |  |
| CC(C)[C@H]1NC(=O)[C@H](Cc2ccc(OP(=O)(O)O)cc2)NC(=O)CNC(=O)[C@H]2CCCN2C(=O)[C@@H](C(C)C)NC(=O)[C@H](CC(N)=O)NC1=O | > 100000 | 10800 |
| CC(C)[C@@H]1NC(=O)[C@H](Cc2ccc(OP(=O)(O)O)cc2)NC(=O)CCCCCCNC(=O)[C@@H]2CCCN2C(=O)[C@H](C(C)C)NC(=O)[C@H](CC(N)=O)NC1=O | > 100000 |  |

More lines, now with the values ahead:

| IC50 [1] [nM] | IC50 [2] [nM] | Compound |
| --- | --- | --- |
| > 100000 |  | CC(C)[C@@H]1NC(=O)[C@H](Cc2ccc(OP(=O)(O)O)cc2)NC(=O)CNC(=O)[C@@H]2CCCN2C(=O)[C@H](C(C)C)NC(=O)[C@H](CC(N)=O)NC1=O |
| 38000 |  | CC(=O)N[C@H]1CSSC[C@@H](C(=O)O)NC(=O)[C@H]2CCCN2C(=O)[C@H](C(C)C)NC(=O)[C@@H](CC(N)=O)NC(=O)[C@H](C(C)C)NC(=O)[C@@H](Cc2ccc(OP(=O)(O)O)cc2)NC1=O |
| > 100000 | 1630 | CCCCNC(=O)[C@@H]1CCCN1C(=O)[C@@H](NC(=O)[C@H](CC(N)=O)NC(=O)[C@@H](NC(=O)[C@H](Cc1ccc(OP(=O)(O)O)cc1)NC(=O)CC)C(C)C)C(C)C (Propionyl-[pY]VNVP-NHBu) |
| > 150000 | 1340 | CC(=O)N[C@H]1CCCCNC(=O)[C@H]2CCCN2C(=O)[C@H](C(C)C)NC(=O)[C@@H](CC(N)=O)NC(=O)[C@H](CC(C)C)NC(=O)[C@@H](Cc2ccc(OP(=O)(O)O)cc2)NC1=O |
|  | 520 | CC(C)[C@H]1NC(=O)[C@H](Cc2ccc(OP(=O)(O)O)cc2)NC(=O)CNC(=O)[C@@H]2CCCN2C(=O)[C@@H](C(C)C)NC(=O)[C@H](CC(N)=O)NC1=O |
| 73000 | 180 | CC(=O)N[C@@H]1CCCCNC(=O)[C@H]2CCCN2C(=O)[C@H](C(C)C)NC(=O)[C@@H](CC(N)=O)NC(=O)[C@H](C(C)C)NC(=O)[C@@H](Cc2ccc(OP(=O)(O)O)cc2)NC1=O |

From ChEMBL document CHEMBL1132170, “Structural and conformational requirements for high-affinity binding to the SH2 domain of Grb2(1)” (J Med Chem, 1999)
